Laboratory results: ChEMBL document CHEMBL1132528, “A novel molecular design of thrombin receptor antagonist” (Bioorg Med Chem Lett, 1999)
pEC50: −log10 of the molar value. The source made the active and inactive calls. The calls are words filed in the database; no cut-off is given here. Peptide text beside a SMILES is read from it.

Experiments:
Homo sapiens [1] = organism: Homo sapiens; assay: Platelet aggregation activity of the compound; IA means inactive; assay type: functional, organism-based
In short: (§1)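 Human platelet-rich plasma from healthy donors who had taken no medication for the previous two weeks. Synthetic peptides were added directly and scored for their ability to induce platelet aggregation.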

[2] = target: T1, Proteinase-activated receptor 1 (Homo sapiens) (UniProt P25116); assay: Thrombin receptor antagonistic activity was evaluated by the inhibition of platelet aggregation induced by the agonist SFLLRNP; IA means inactive; assay type: functional
T1 sequence (whole entry): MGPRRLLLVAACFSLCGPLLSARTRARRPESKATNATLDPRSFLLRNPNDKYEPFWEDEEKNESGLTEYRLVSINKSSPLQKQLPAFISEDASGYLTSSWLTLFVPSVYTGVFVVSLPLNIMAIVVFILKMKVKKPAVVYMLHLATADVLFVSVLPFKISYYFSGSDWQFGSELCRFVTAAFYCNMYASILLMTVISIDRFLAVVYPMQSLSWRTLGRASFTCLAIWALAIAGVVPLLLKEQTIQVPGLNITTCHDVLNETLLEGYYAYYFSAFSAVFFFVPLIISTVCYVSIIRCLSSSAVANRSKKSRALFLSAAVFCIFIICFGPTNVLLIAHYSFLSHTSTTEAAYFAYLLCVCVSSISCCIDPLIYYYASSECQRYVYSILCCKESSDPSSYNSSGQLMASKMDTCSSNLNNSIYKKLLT
In short: (§2)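 Human platelet-rich plasma from drug-free healthy donors. Test peptide (e.g. 100 μM) was incubated in the plasma for 3 min, then SFLLRNP agonist was added to induce aggregation. Inhibition of aggregation was measured; IC50 came from dose-dependent inhibition.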

Homo sapiens [3] = organism: Homo sapiens; assay: Platelet aggregation activity of the compound; assay type: functional, organism-based; in short: as §1
[4] = target: T1, Proteinase-activated receptor 1 (Homo sapiens); assay: Thrombin receptor antagonistic activity was evaluated by the inhibition of platelet aggregation induced by the agonist SFLLRNP; assay type: functional; design: scale not given: the % may be the effect or the level left; in short: as §2

Row | Compound | EC50 (Homo sapiens [1]) | Activity [2] | pEC50 (Homo sapiens [3]) | Activity [4] [%]
1 | CC(C)C[C@H](NC(=O)[C@H](CC(C)C)NC(=O)[C@H](CC(=O)O)NC(=O)[C@@H](N)CO)C(=O)N[C@@H](CCCN=C(N)N)C(=O)N[C@@H](CC(N)=O)C(=O)N1CCC[C@H]1C(=O)O (H-SDLLRNP-OH) | Not Active | inactive |  | 
2 | CC(C)C[C@H](NC(=O)[C@H](CC(C)C)NC(=O)[C@H](Cc1ccccc1)NC(=O)[C@@H](N)CC(=O)O)C(=O)N[C@@H](CCCN=C(N)N)C(=O)N[C@@H](CC(N)=O)C(=O)N1CCC[C@H]1C(=O)O (H-DFLLRNP-OH) | Not Active | inactive |  | 
3 | CC(C)C[C@H](NC(=O)[C@H](CC(C)C)NC(=O)[C@H](Cc1ccccc1)NC(=O)[C@@H](N)CO)C(=O)N[C@@H](CCCN=C(N)N)C(=O)N[C@@H](CC(=O)O)C(=O)N1CCC[C@H]1C(=O)O (H-SFLLRDP-OH) |  | inactive | 5.36 | 
4 | CC(C)C[C@H](NC(=O)[C@H](Cc1ccccc1)NC(=O)[C@@H](N)CO)C(=O)N[C@@H](CC(=O)O)C(=O)N[C@@H](CCCN=C(N)N)C(=O)N[C@@H](CC(N)=O)C(=O)N1CCC[C@H]1C(=O)O (H-SFLDRNP-OH) | Not Active | inactive |  | 
5 | CC(C)C[C@H](NC(=O)[C@H](CC(C)C)NC(=O)[C@H](Cc1ccccc1)NC(=O)[C@@H](N)CO)C(=O)N[C@@H](CCCN=C(N)N)C(=O)N[C@@H](CC(N)=O)C(=O)N1CCC[C@H]1C(=O)O (H-SFLLRNP-OH) |  | inactive | 5.37 | 
6 | CC(C)C[C@H](NC(=O)[C@H](CC(=O)O)NC(=O)[C@H](Cc1ccccc1)NC(=O)[C@@H](N)CO)C(=O)N[C@@H](CCCN=C(N)N)C(=O)N[C@@H](CC(N)=O)C(=O)N1CCC[C@H]1C(=O)O (H-SFDLRNP-OH) | Not Active |  |  | 19
7 | CC(C)C[C@H](NC(=O)[C@H](CC(C)C)NC(=O)[C@H](Cc1ccccc1)NC(=O)[C@@H](N)CO)C(=O)N[C@@H](CC(=O)O)C(=O)N[C@@H](CC(N)=O)C(=O)N1CCC[C@H]1C(=O)O (H-SFLLDNP-OH) | Not Active | inactive |  | 
8 | CC(C)C[C@H](NC(=O)[C@H](CC(C)C)NC(=O)[C@H](Cc1ccccc1)NC(=O)[C@@H](N)CO)C(=O)N[C@@H](CCCN=C(N)N)C(=O)N[C@@H](CC(N)=O)C(=O)N[C@@H](CC(=O)O)C(=O)O (H-SFLLRND-OH) |  | inactive | 5.37 | 
